Source: ChEMBL document CHEMBL1121797, “Studies on chiral interactions of 1-(2,5-dimethoxy-4-methylphenyl)-2-aminopropane and the corresponding N-hydroxy metabolites with cytochrome P-450” (J Med Chem, 1981)

Experiments:
[1] = Initial rates of formation of metabolic intermediate Cytochrome P-450 at compound concentration of 30 uM; format: ADME
Method in brief: (§1)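 Rabbit liver microsomes at 2 mg protein/mL with 0.1 mM EDTA, 37 °C, substrate 30 μM. Complex formation started with 0.4 mM NADPH and followed by dual-wavelength absorbance, 457 vs 500 nm. Initial rate is the initial slope, ΔA×10^4 per nmol P-450 per min. Extent is the plateau absorbance. Lag is the time from NADPH addition to first 457-nm chromophore. Triplicate or single runs.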

[2] = Extent rates of formation of metabolic intermediate Cytochrome P-450 at compound concentration of 30 uM; format: ADME; method in brief: as §1
[3] = molecular target: T1, Cytochrome P450 2C19 (Homo sapiens, UniProt P33261); assay: Percent inhibition of formation of metabolic intermediate complex between Cytochrome P450 and compound 1a (30 uM) on extent, on pre-incubation with compound concentration of 5 uM; format: ADME, Oryctolagus cuniculus; settings: rabbit, probe compound 1a (30 uM)
Method in brief: (§2)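 Hepatic microsomes came from male Dutch rabbits, fasted 24 h. They were diluted to 2 mg protein/mL in 50 mM Tris-Cl with 150 mM KCl, 10 mM MgSO4 and 0.1 mM EDTA, with NADPH added, at 37 °C. Microsomes were preincubated with racemic hydroxylamine 2, then 30 µM 1a or 30 µM racemic 2 was added. Complex formation was followed as ΔA457–500 nm, and inhibition of rate and extent (plateau) was calculated.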

[4] = molecular target: T1, Cytochrome P450 2C19; assay: Percent inhibition of formation of metabolic intermediate complex between Cytochrome P450 and compound 1ab (30 uM) initially, following incubation at compound concentration of 20 uM; format: ADME, Oryctolagus cuniculus; settings: rabbit, probe compound 1ab (30 uM)
Method in brief: (§3)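 Rabbit liver microsomes (2 mg protein/mL; Tris-Cl/KCl/MgSO4 buffer, 0.1 mM EDTA) plus NADPH, at 37 °C, were preincubated with racemic or enantiomeric amine 1. The 457-nm complex was monitored until it plateaued (6–8 min), then racemic hydroxylamine 2 was added. Initial rate and plateau extent of complex formation came from dual-wavelength ΔA457–500 nm versus time tracings.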

[5] = molecular target: T1, Cytochrome P450 2C19; assay: Percent inhibition of formation of metabolic intermediate complex between Cytochrome P450 and compound 1ab (30 uM) on extent, following incubation at compound concentration of 20 uM; format: ADME, Oryctolagus cuniculus; settings: rabbit, probe compound 1ab (30 uM); method in brief: as §3
[6] = molecular target: T1, Cytochrome P450 2C19; assay: Percent inhibition of formation of metabolic intermediate complex between Cytochrome P450 and compound 1b (30 uM) on extent, following incubation at compound concentration of 20 uM; format: ADME, Oryctolagus cuniculus; settings: rabbit, probe compound 1b (30 uM); method in brief: as §3
[7] = molecular target: T1, Cytochrome P450 2C19; assay: Percent inhibition of formation of metabolic intermediate complex between Cytochrome P450 and compound 1a (30 uM) on extent, following incubation at compound concentration of 30 uM; format: ADME, Oryctolagus cuniculus; settings: rabbit
[8] = molecular target: T1, Cytochrome P450 2C19; assay: Percent inhibition of formation of metabolic intermediate complex between Cytochrome P450 and compound 1a (30 uM) on extent, following incubation at compound concentration of 5 uM; format: ADME, Oryctolagus cuniculus; settings: rabbit, probe compound 1a (30 uM); method in brief: as §2
[9] = molecular target: T1, Cytochrome P450 2C19; assay: Percent inhibition of formation of metabolic intermediate complex between Cytochrome P450 and compound 1a (30 uM) on extent, on pre-incubation with compound concentration of 0 uM; format: ADME, Oryctolagus cuniculus; settings: rabbit, probe compound 1a (30 uM); method in brief: as §2
[10] = molecular target: T1, Cytochrome P450 2C19; assay: Percent inhibition of formation of metabolic intermediate complex between Cytochrome P450 and compound 1a (30 uM) on extent, on pre-incubation with compound concentration of 15 uM; format: ADME, Oryctolagus cuniculus; settings: rabbit, probe compound 1a (30 uM); method in brief: as §2
[11] = molecular target: T1, Cytochrome P450 2C19; assay: Percent inhibition of formation of metabolic intermediate complex between Cytochrome P450 and compound 1a (30 uM) on extent, on pre-incubation with compound concentration of 30 uM; format: ADME, Oryctolagus cuniculus; settings: rabbit, probe compound 1a (30 uM); method in brief: as §2
[12] = molecular target: T1, Cytochrome P450 2C19; assay: Percent inhibition of formation of metabolic intermediate complex between Cytochrome P450 and compound 1a (30 uM) initially, following incubation at compound concentration of 15 uM; format: ADME, Oryctolagus cuniculus; settings: rabbit, probe compound 1a (30 uM)
Method in brief: (§4)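 Inverse cross-inhibition in NADPH-supplemented rabbit liver microsomes at 37 °C. Preincubation with racemic hydroxylamine at 0–30 μM, monitoring 457-nm complex formation. The amine was then added at 30 μM, or racemic hydroxylamine at 30 μM. Initial rate and plateau extent were taken from ΔA457–500 nm tracings. Percent inhibition is relative to incubation in fresh microsomes.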

[13] = molecular target: T1, Cytochrome P450 2C19; assay: Percent inhibition of formation of metabolic intermediate complex between Cytochrome P450 and compound 1a (30 uM) initially, following incubation at compound concentration of 20 uM; format: ADME, Oryctolagus cuniculus; settings: rabbit, probe compound 1a (30 uM)
[14] = molecular target: T1, Cytochrome P450 2C19; assay: (§5) Percent inhibition of formation of metabolic intermediate complex between Cytochrome P450 and compound 1a (30 uM) initially, following incubation at compound concentration of 30 uM; format: ADME, Oryctolagus cuniculus; settings: rabbit, probe compound 1a (30 uM); method in brief: as §4
[15] = molecular target: T1, Cytochrome P450 2C19; assay: as §5; format: ADME, Oryctolagus cuniculus; settings: rabbit, probe compound 1a (30 uM); method in brief: as §4; remark: listed apart in the source
[16] = molecular target: T1, Cytochrome P450 2C19; assay: Percent inhibition of formation of metabolic intermediate complex between Cytochrome P450 and compound 1a (30 uM) initially, following incubation at compound concentration of 5 uM; format: ADME, Oryctolagus cuniculus; settings: rabbit, probe compound 1a (30 uM); method in brief: as §4
[17] = molecular target: T1, Cytochrome P450 2C19; assay: Percent inhibition of formation of metabolic intermediate complex between Cytochrome P450 and compound 1a (30 uM) initially, on pre-incubation with compound concentration of 0 uM; format: ADME, Oryctolagus cuniculus; settings: rabbit, probe compound 1a (30 uM); method in brief: as §4
[18] = molecular target: T1, Cytochrome P450 2C19; assay: Percent inhibition of formation of metabolic intermediate complex between Cytochrome P450 and compound 1a (30 uM) initially, on pre-incubation with compound concentration of 15 uM; format: ADME, Oryctolagus cuniculus; settings: rabbit, probe compound 1a (30 uM); method in brief: as §4
[19] = molecular target: T1, Cytochrome P450 2C19; assay: Percent inhibition of formation of metabolic intermediate complex between Cytochrome P450 and compound 1a (30 uM) initially, on pre-incubation with compound concentration of 30 uM; format: ADME, Oryctolagus cuniculus; settings: rabbit, probe compound 1a (30 uM); method in brief: as §4
[20] = molecular target: T1, Cytochrome P450 2C19; assay: Percent inhibition of formation of metabolic intermediate complex between Cytochrome P450 and compound 1a (30 uM) on extent, following incubation at compound concentration of 0 uM; format: ADME, Oryctolagus cuniculus; settings: rabbit, probe compound 1a (30 uM); method in brief: as §2
[21] = molecular target: T1, Cytochrome P450 2C19; assay: Percent inhibition of formation of metabolic intermediate complex between Cytochrome P450 and compound 1a (30 uM) on extent, following incubation at compound concentration of 15 uM; format: ADME, Oryctolagus cuniculus; settings: rabbit, probe compound 1a (30 uM); method in brief: as §2
[22] = molecular target: T1, Cytochrome P450 2C19; assay: Percent inhibition of formation of metabolic intermediate complex between Cytochrome P450 and compound 1a (30 uM) on extent, following incubation at compound concentration of 20 uM; format: ADME, Oryctolagus cuniculus; settings: rabbit, probe compound 1a (30 uM)

T1 sequence (P33261 whole entry): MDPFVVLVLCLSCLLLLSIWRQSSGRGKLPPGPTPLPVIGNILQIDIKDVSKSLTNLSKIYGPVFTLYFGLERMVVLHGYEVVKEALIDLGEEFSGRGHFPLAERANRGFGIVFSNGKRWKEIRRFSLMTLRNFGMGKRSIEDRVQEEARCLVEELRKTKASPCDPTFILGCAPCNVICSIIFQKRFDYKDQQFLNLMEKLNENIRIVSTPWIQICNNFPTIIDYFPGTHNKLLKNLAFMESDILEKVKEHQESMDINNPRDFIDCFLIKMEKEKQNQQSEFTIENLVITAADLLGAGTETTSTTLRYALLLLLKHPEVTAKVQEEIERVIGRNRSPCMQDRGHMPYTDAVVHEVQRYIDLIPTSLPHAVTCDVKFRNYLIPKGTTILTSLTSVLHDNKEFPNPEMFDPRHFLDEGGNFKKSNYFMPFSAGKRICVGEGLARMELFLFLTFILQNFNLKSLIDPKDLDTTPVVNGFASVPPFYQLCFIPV

Compound: COc1cc(C[C@@H](C)NO)c(OC)cc1C.COc1cc(C[C@H](C)NO)c(OC)cc1C
- Rate [1]: 154
- Rate [2]: 131
- inhibition at 5 µM [3]: 43%
- inhibition at 20 µM [4]: 30%
- inhibition at 20 µM [5]: 12%
- inhibition at 20 µM [6]: 13%
- Inhibition ([7]; 30 µM): 66%
- inhibition at 30 µM ([7]; probe compound 1a (30 uM)): 73%
- inhibition at 5 µM [8]: 39%
- inhibition at 0 uM [9]: 0%
- inhibition at 15 µM [10]: 100%
- inhibition at 30 µM [11]: 100%
- inhibition at 15 µM [12]: 51%
- inhibition at 20 µM [13]: 29%
- inhibition at 30 µM [14]: 72%
- inhibition at 30 µM [15]: 74%
- inhibition at 5 µM [16]: 39%
- inhibition at 0 uM [17]: 0%
- inhibition at 15 µM [18]: 100%
- inhibition at 30 µM [19]: 100%
- inhibition at 0 uM [20]: 30%
- inhibition at 15 µM [21]: 46%
- inhibition at 20 µM [22]: 27%
